Assay results pooled from the literature.
Each line is one published result; the experiments were not run side by side.
Target: Activin receptor type-2B (ACVR2B, Homo sapiens, UniProt Q13705)

SMILES | effect on | method | concentration | remaining binding
O=C(Nc1c[nH]nc1C(=O)NC1CCNCC1)c1cc(F)cc(F)c1 | binding | competition with immobilised ligand | 1 µM | 100%
CN(c1nccc(-c2cnn3ncccc23)n1)C1CC1 | binding |  | 1 µM | 100%
Cc1cc(C)c(-n2ccn3nc(-c4cccnc4)cc23)cc1NC(=O)c1cc(C#N)cc(S(F)(F)(F)(F)F)c1 | binding | competition with immobilised ligand | 0.1 µM | 88.7%
O=C(NCCCN1CCOCC1)c1ccc(Nc2ncc(Cl)c(-c3ccc(Cl)s3)n2)cc1 | binding | competition with immobilised ligand | 1 µM | 81%
N[C@@H]1CCN(c2nccc(-c3cnn4ncccc34)n2)C1 | binding |  | 1 µM | 100%
Nc1ncc2c(n1)-c1c([nH]c3ccc(C#CC4CC4)cc13)CCCC2 | binding | competition with immobilised ligand | 1 µM | 89%
O=c1nc(-c2ccccn2)sc2ccccc12 | binding | competition with immobilised ligand | 1 µM | 100%
O=C(NCCCN1CCOCC1)c1ccc(Nc2nccc(-c3cc4ccccc4s3)n2)cc1 | binding | competition with immobilised ligand | 1 µM | 89%
CO[C@@H](C)c1c(Nc2ccc([C@@H](N(C)C(=O)C3CCS(=O)(=O)CC3)C(F)(F)F)cc2)cnc2cc(Cl)nn12 | cell-free assay | competition with immobilised ligand | 1 µM | 100%
COc1cnc(Nc2cccc(S(N)(=O)=O)c2)nc1N1CCN(c2ccccc2)CC1 | binding | competition with immobilised ligand | 1 µM | 100%
F[C@@H]1CCN(c2nccc(-c3cnn4ncccc34)n2)C1 | binding |  | 1 µM | 100%
CNC(=O)[C@@H]1CC[C@@H](n2c(-c3ccc4cnccc4c3)nc3ccc(C(=O)NCc4cccc(C(N)=O)c4)cc32)C1 | binding | competition with immobilised ligand | 1 µM | 100%
Cc1c[nH]c2nccc(Oc3c(F)cc(Nc4cc(Cl)nc(N)n4)cc3F)c12 | cell-free assay | competition with immobilised ligand | 0.1 µM | 100%
COc1ncc2cc3ccccc3nc2c1C#N | binding | competition with immobilised ligand | 5 µM | 90%
COc1ccnn2ncc(-c3ccnc(N(C)C)n3)c12 | binding |  | 1 µM | 100%
Cc1cnc(Nc2ccc(C(=O)N3CCC(N4CCCC4)CC3)cc2)nc1-c1cc2ccccc2s1 | binding | competition with immobilised ligand | 1 µM | 61%
CN(C)c1nccc(-c2cnc3ncccn23)n1 | binding |  | 1 µM | 100%
CN(C)CC#Cc1ccc(OCCCc2sc(N3CCc4cccc(C(=O)Nc5nc6ccccc6s5)c4C3)nc2C(=O)O)c(F)c1 | cell-free assay | competition with immobilised ligand | 1 µM | 100%
CN(CCCC(F)(F)F)c1nccc(-c2cnn3ncccc23)n1 | binding |  | 1 µM | 100%
CC1=C(C#N)C(c2ccc3c(c2)c(NC(=O)c2ccccc2C)nn3C)C(C#N)=C(C)N1 | binding | competition with immobilised ligand | 1 µM | 100%
